Data reported in ChEMBL document CHEMBL4699650, “SAR Investigation and Discovery of Water-Soluble 1-Methyl-1,4-dihydroindeno[1,2-c]pyrazoles as Potent Tubulin Polymerization Inhibitors” (J Med Chem, 2020).
Activity calls are given as the source filed them. The calls are words filed in the database; no cut-off is given here.

Assays:
[1] = Antiproliferation activity against human A549/Taxol cells assessed as cell growth inhibition measured after 72 hrs by MTT assay; assay type: functional
In short: (§1)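 Cells grown in RPMI-1640 with 10% FBS at 37 °C, 5% CO2, seeded at 4−7 × 10³ cells/well and left to adhere overnight. Exposed to a range of concentrations for 72 h, then MTT (2.5 mg/mL stock) added for 4 h. Formazan dissolved in DMSO and absorbance read at 570 nm. GI50 taken as the concentration giving 50% growth inhibition, reported as mean ± SD of at least three independent experiments.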

[2] = Cytotoxicity against human L02 cells assessed as assessed as cell growth inhibition measured after 72 hrs by MTT assay; assay type: cell-based
In short: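 LO2 normal liver cells cultured in RPMI-1640/10% FBS at 37 °C, 5% CO2 and seeded at 4−7 × 10³ cells/well. Graded concentrations applied for 72 h, then MTT readout at 570 nm. GI50 is the concentration giving 50% growth inhibition, mean ± SD of at least three independent experiments.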

[3] = Resistance index, ratio of GI50 for antiproliferation activity against human A549/Taxol cells to GI50 for antiproliferation activity against human A549 cells assessed as cell growth inhibition measured after 72 hrs by MTT assay
[4] = Selectivity index, ratio of GI50 for cytotoxicity against human L02 cells to GI50 for antiproliferation activity against human HepG2 cells assessed as cell growth inhibition measured after 72 hrs by MTT assay; assay type: toxicity, cell-based; details: L02 cells and HepG2 cells, read-out: RatioGI50
In short: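 MTT assay: cells seeded 4–7 × 10³/well, adhered overnight, exposed to a concentration series for 72 h. MTT (2.5 mg/mL stock) added for 4 h, crystals dissolved in DMSO, absorbance read at 570 nm. GI50 is mean ± SD of ≥3 independent experiments. Selectivity = GI50 on normal LO2 / GI50 on HepG2. Resistance fold = GI50 on resistant cells / GI50 on sensitive cells.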

[5] = Inhibition of porcine brain tubulin polymerization measured every 60 sec for 60 mins in presence of GTP by fluorescence assay; parameters: species or system Sus scrofa
In short: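 Fluorescence kit assay using 2 mg/mL porcine brain tubulin with 2 mM MgCl₂, 0.5 mM EGTA, 1 mM GTP and 15% glycerol. Compound at various concentrations preincubated 1 min at 37 °C before adding the tubulin mix. Read at ex 355/em 460 nm every 60 s for 60 min. IC50 is the concentration giving 50% inhibition at 60 min; mean ± SD of ≥3 independent experiments.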

A549 = assay: Antiproliferation activity against human A549 cells assessed as cell growth inhibition measured after 72 hrs by MTT assay; assay type: functional; in short: as §1
HCT-116 = assay: Antiproliferation activity against human HCT116 cells assessed as cell growth inhibition measured after 72 hrs by MTT assay; assay type: functional; in short: as §1
HepG2 [6] = assay: Antiproliferation activity against human HepG2 cells assessed as cell growth inhibition measured after 72 hrs by MTT assay; assay type: functional; in short: as §1
HepG2 [7] = assay: Induction of apoptosis in human HepG2 cells assessed as PARP cleavage at 20 nM incubated for 24 hrs by western blot analysis; assay type: functional, cell-based
In short: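 Lysates (20 μg protein) run on 10% polyacrylamide gel, transferred to PVDF, blocked in 5% nonfat milk, probed overnight at 4 °C for cleaved PARP. HRP secondary, ECL detection, densitometry; one-way ANOVA with Dunnett's test vs control.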

[8] = biological target: Tubulin beta (Homo sapiens) (UniProt P68371+Q9H4B7+Q13509+P04350+Q3ZCM7+P07437+Q13885+Q9BVA1+Q9BUF5+A6NNZ2); assay: Inhibition of N,N'-Ethylenebis(iodoacetamide) binding to beta-tubulin in human HepG2 cells assessed as reduction in EBI/beta-tubulin adduct formation at 5 uM preincubated for 2 hrs followed by EBI addition and measured after 1.5 hrs by Western blot analysis; assay type: cell-based; details: time 3.5 hrs
In short: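 HepG2 seeded 5 × 10⁵ cells/well, adhered overnight. Lysate protein (20 μg) run on 10% polyacrylamide gel on ice and transferred to PVDF. Probed with anti-β-tubulin 16 h at 4 °C, then HRP secondary. Chemiluminescence detection.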

HepG2 [9] = assay: Inhibition of cell migration in human HepG2 cells at 10 nM measured after 24 hrs by inverted light microscopy method based wound healing assay relative to control; assay type: functional
In short: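 Confluent HepG2 monolayer (seeded 3 × 10⁵ cells/well) scratched with a pipette tip and washed with PBS. Incubated in serum-free DMEM with compound at 2.5, 5 or 10 nM for 24 h; CA-4 run in parallel, DMSO as vehicle. Wound imaged at 0 and 24 h by inverted microscope and compared with control.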

Structure (SMILES) | GI50 [1] [nM] | GI50 at 72 h [2] [nM] | RatioGI50 [3] | selectivity ratio at 72 h [4] | IC50 [5] [nM] | GI50 (A549) [nM] | GI50 (HCT-116) [nM] | GI50 (HepG2 [6]) [nM] | Activity (HepG2 [7]) | inhibition [8] | inhibition at 0.01 µM (HepG2 [9]) [%]
CC(=O)O[C@H]1C(=O)[C@@]2(C)[C@H]([C@H](OC(=O)c3ccccc3)[C@]3(O)C[C@H](OC(=O)[C@H](O)[C@@H](NC(=O)c4ccccc4)c4ccccc4)C(C)=C1C3(C)C)[C@]1(OC(C)=O)CO[C@@H]1C[C@@H]2O [PACLITAXEL] | 935 | 30.8 | 246 | 12 | – | – | – | – | – | – | –
CCOc1cc2c(cc1OCC(=O)NC)-c1c(c(Nc3cccc(C#N)c3)nn1C)C2 | – | – | – | – | > 20000 | 2040 | 819 | 97.3 | – | – | –
CCOc1cccc(Nc2nn(C)c3c2Cc2cc(OCC)c(OCCCNC(C)=O)cc2-3)c1 | – | – | – | – | > 20000 | 935 | 197 | 364 | – | – | –
CCOc1cc2c(cc1OCCCO)-c1c(c(Nc3cccc(C(=O)NC)c3)nn1C)C2 | – | – | – | – | > 20000 | 1340 | 1480 | 2350 | – | – | –
CCOc1cc2c(cc1OCCCO)-c1c(c(Nc3cccc(C(=O)O)c3)nn1C)C2 | – | – | – | – | > 20000 | 18300 | 5380 | > 20000 | – | – | –
CCOc1cc2c(cc1OCCCO)-c1c(c(Nc3cccc(C(=O)OC)c3)nn1C)C2 | – | – | – | – | 5900 | 8.1 | 12.3 | 7.1 | – | – | –
CCOc1cccc(Nc2nn(C)c3c2Cc2cc(OC)c(OCC(N)=O)cc2-3)c1 | – | – | – | – | 13400 | 19.6 | 26.5 | 15 | – | – | –
CCOc1cccc(Nc2nn(C)c3c2Cc2cc(OCC)c(OCCCO)cc2-3)c1 | – | – | – | – | 5800 | 94.4 | 10.4 | 15.7 | – | – | –
CCOc1cccc(Nc2nn(C)c3c2Cc2cc(O)c(OCC(N)=O)cc2-3)c1 | – | – | – | – | > 20000 | 15200 | 4660 | 5330 | – | – | –
CCOc1cc2c(cc1OCC(N)=O)-c1c(c(Nc3cccc(C#N)c3)nn1C)C2 | – | – | – | – | 9900 | 166 | 361 | 66.9 | – | – | –
COc1cc2c(c(OC)c1OC)-c1ccc(OC)c(=O)cc1[C@@H](NC(C)=O)CC2 | – | – | – | – | – | – | – | – | Active | – | –
CCOc1cc2c(cc1OCC(N)=O)-c1c(c(Nc3cccc(C(=O)OC)c3)nn1C)C2 | – | – | – | – | 4500 | 3 | 9.7 | 4.3 | – | – | –
CCNc1cccc(Nc2nn(C)c3c2Cc2cc(OCC)c(OCC(N)=O)cc2-3)c1 | – | – | – | – | 10800 | 356 | 432 | 107 | – | – | –
CCOc1cccc(Nc2nn(C)c3c2Cc2cc(OCC)c(OCC(=O)O)cc2-3)c1 | – | – | – | – | > 20000 | 8660 | 1270 | 1640 | – | – | –
CC[C@]1(O)C[C@H]2CN(CCc3c([nH]c4ccccc34)[C@@](C(=O)OC)(c3cc4c(cc3OC)N(C=O)[C@H]3[C@@](O)(C(=O)OC)[C@H](OC(C)=O)[C@]5(CC)C=CCN6CC[C@]43[C@@H]65)C2)C1 | – | – | – | – | – | – | – | – | – | inactive | –
CCOc1cc2c(cc1OCCCN)-c1c(c(Nc3cccc(C#N)c3)nn1C)C2 | – | – | – | – | 5700 | 20.8 | 6.4 | 3.8 | – | – | –
CCOc1cc2c(cc1OCCCN)-c1c(c(Nc3cccc(C(=O)CC)c3)nn1C)C2 | – | – | – | – | 3100 | 7.6 | 4 | 2.1 | – | – | –
CCOC(=O)c1cccc(Nc2nn(C)c3c2Cc2cc(OCC)c(OCC(N)=O)cc2-3)c1 | – | – | – | – | 3900 | 12 | 4.5 | 3.4 | – | – | –

Structure (SMILES) | GI50 [1] [nM] | GI50 at 72 h [2] [nM] | RatioGI50 [3] | selectivity ratio at 72 h [4] | IC50 [5] [nM] | GI50 (A549) [nM] | GI50 (HCT-116) [nM] | GI50 (HepG2 [6]) [nM] | Activity (HepG2 [7]) | inhibition [8] | inhibition at 0.01 µM (HepG2 [9]) [%]
CCOC(=O)c1cccc(Nc2nn(C)c3c2Cc2cc(OCC)c(OCCCO)cc2-3)c1 | – | – | – | – | 3500 | 5.3 | 7.7 | 3.3 | – | – | –
CCOc1cc2c(cc1OCCCO)-c1c(c(Nc3cccc(C(=O)OC(C)C)c3)nn1C)C2 | – | – | – | – | 7700 | 164 | 103 | 36.7 | – | – | –
CCOc1cc2c(cc1OCC(=O)NC)-c1c(c(Nc3cccc(C(=O)OC)c3)nn1C)C2 | – | – | – | – | 6300 | 78.1 | 37.1 | 10.2 | – | – | –
COc1ccc(/C=C\c2cc(OC)c(OC)c(OC)c2)cc1O [COMBRETASTATIN A4] | 20.4 | 333 | 4 | 55 | 2300 | 4.8 | 2.4 | 6.1 | – | – | 47
CCOc1cccc(Nc2nn(C)c3c2Cc2cc(OCC)c(OCC(N)=O)cc2-3)n1 | – | – | – | – | 4100 | 62.5 | 19 | 17.1 | – | – | –
CCOc1cc2c(cc1OCC(N)=O)-c1c(c(Nc3cccc(C(=O)OC(C)C)c3)nn1C)C2 | – | – | – | – | 8000 | 121 | 36.4 | 25.3 | – | – | –
CCOc1cccc(Nc2nn(C)c3c2Cc2cc(OCc4ccc(OC)cc4)c(OCC(N)=O)cc2-3)c1 | – | – | – | – | > 20000 | 3080 | 16600 | 3070 | – | – | –
CCOc1cc2c(cc1OCCCO)-c1c(c(Nc3cccc(C#N)c3)nn1C)C2 | – | – | – | – | 9100 | 176 | 151 | 42.9 | – | – | –
CCCOc1cc2c(cc1OCC(N)=O)-c1c(c(Nc3cccc(OCC)c3)nn1C)C2 | – | – | – | – | 11000 | 426 | 230 | 55.6 | – | – | –
CCOc1cccc(Nc2nn(C)c3c2Cc2cc(OCC)c(OCCCO)cc2-3)n1 | – | – | – | – | 5000 | 72 | 27.1 | 15.5 | – | – | –
CCCOc1cc2c(cc1OCC)Cc1c(Nc3cccc(OCC)c3)nn(C)c1-2 | – | – | – | – | 14600 | 512 | 129 | 397 | – | – | –
CCOc1cc2c(cc1OCCCO)-c1c(c(Nc3cccc(C(=O)CC)c3)nn1C)C2 | – | – | – | – | 5300 | 38.2 | 24.5 | 13.6 | – | – | –
CCOc1ccc(Nc2nn(C)c3c2Cc2cc(OCC)c(OCC(N)=O)cc2-3)cc1 | – | – | – | – | > 20000 | 15000 | 4310 | 1910 | – | – | –
CCCOc1cc2c(cc1OCC(N)=O)Cc1c(Nc3cccc(OCC)c3)nn(C)c1-2 | – | – | – | – | > 20000 | 25400 | 1140 | 1960 | – | – | –
CCOc1cc2c(cc1OCC(N)=O)-c1c(c(Nc3cccc(C(=O)NC)c3)nn1C)C2 | – | – | – | – | > 20000 | 13100 | 2100 | 642 | – | – | –
CCOc1cc2c(cc1OCC(N)=O)-c1c(c(Nc3cccc(C(=O)CC)c3)nn1C)C2 | – | – | – | – | 4100 | 21.4 | 27 | 9.2 | – | – | –
CCCCOc1cc2c(cc1OCC(N)=O)-c1c(c(Nc3cccc(OCC)c3)nn1C)C2 | – | – | – | – | > 20000 | 19900 | 4770 | 2760 | – | – | –
